An excerpt weighted towards active compounds, which were near 2.1% of everything screened.
HTR2A ag – activates the mouse 5-HT2A serotonin receptor | CHO-K1 mHTR2A beta-arrestin complementation, luminescence; percent of 30 µM serotonin response | P35363 | 360,000 compounds, 0.66% hits | activation, % at 7.6 µM;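 active = activation above a run cutoff, the mean activation of all tested compounds plus 3 SD, cut at about 14% in these data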;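 note: 0% = plate median of compound wells and 100% = 30 µM serotonin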
Target sequence (P35363 whole entry, looked up): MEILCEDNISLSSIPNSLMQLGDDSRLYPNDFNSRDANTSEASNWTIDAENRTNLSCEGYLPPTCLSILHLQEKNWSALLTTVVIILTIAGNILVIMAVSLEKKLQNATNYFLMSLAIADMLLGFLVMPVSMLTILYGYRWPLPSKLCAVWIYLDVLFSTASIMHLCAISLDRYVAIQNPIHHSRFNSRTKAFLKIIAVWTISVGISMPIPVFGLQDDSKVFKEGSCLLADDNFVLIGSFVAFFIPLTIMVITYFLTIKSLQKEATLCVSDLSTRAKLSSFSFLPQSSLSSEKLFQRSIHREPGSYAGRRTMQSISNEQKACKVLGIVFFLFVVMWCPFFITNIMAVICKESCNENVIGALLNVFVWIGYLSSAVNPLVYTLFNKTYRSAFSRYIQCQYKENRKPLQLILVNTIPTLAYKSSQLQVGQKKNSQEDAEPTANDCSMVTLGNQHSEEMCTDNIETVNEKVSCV
CXCR6 inh – inhibitors of human CXCR6 receptor | O00574 | CHO-K1 PathHunter CXCR6 beta-arrestin, luminescence | inhibition, % at 20 µM | 360,000 compounds, 0.36% hits; in the data active = inhibition above about 34%, passing the limit was not always enough;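 note: antagonist mode with CXCL16 agonist at 10 nM final; 0% = 10 nM CXCL16 with DMSO and 100% = unstimulated wells without agonist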
CCR6 antagonist – CCR6 (human) receptor antagonism; inhibition, % at 20 µM; 340,000 compounds, 0.49% hits; AID 493098; P51684; CHO-K1 CCR6 PathHunter beta-arrestin, luminescence, CCL20-stimulated;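 active = compounds whose inhibition of the agonist-driven luminescence signal at 20 µM reaches about 50%, limit read from the data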;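 note: cells stimulated with CCL20 at 14 nM final; plate controls were DMSO with CCL20 for no effect and DMSO without agonist for full effect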
EBI2 antag – EBI2 (human) antagonism | inhibition, % at 5 µM | 360,000 compounds, 0.81% hits | EBI2 beta-arrestin recruitment, luminescence, 7a,25-OHC stimulated; in the data active = inhibition above about 38%;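 note: enzyme fragment complementation signal reports receptor beta-arrestin coupling in cells; 0% = agonist plus DMSO wells and 100% = wells without agonist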
APJ antagonist – antagonists of human APJ apelin receptor | CHO-K1 APJ beta-arrestin complementation, luminescence | P35414 | inhibition, % at 20 µM | 330,000 compounds, 0.32% hits;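 active = inhibition above about 40% at 20 µM, limit read from the data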;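 note: cells challenged with 10 nM apelin-13 agonist together with compound; plate controls were apelin-13 plus DMSO wells for no effect and DMSO wells lacking apelin-13 for full effect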
APJ agonist – activates the human apelin receptor APJ | P35414 | CHO-K1 APJ PathHunter beta-arrestin, luminescence; 0% DMSO wells, 100% apelin | activation, % at 20 µM | 330,000 compounds, 0.11% hits | AID 2520;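 active = activation more than six SD over the plate average, tested at 20 µM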;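 note: 0% = DMSO alone and 100% = apelin-13 at 10 nM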
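system = engineered CHO-K1 APJ arrestin reporter cells | input = 1000 cells per well | timing = overnight seeding, 90 min compound at 25 °C, 1 h detection | measured by = enzyme-fragment complementation luminescence | read-out = beta-arrestin recruitment to APJ as agonist activity, luminescent signal | control set = negative DMSO alone, positive Apelin-13 at 10 nM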
EBI2 conf – EBI2 (human) antagonism, single concentration confirmation; shares compounds with EBI2 antag; EBI2 beta-arrestin luminescence, 7a,25-OHC antagonism; inhibition, % at 5 µM; 2,400 compounds, 29% hits;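 active = inhibition of at least 50%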
EBI2 ag – counter-screen for EBI2 antagonists: EBI2 agonist activity; shares compounds with EBI2 antag; EBI2-expressing cells, agonist mode, luminescence, 60 min; 0% vehicle, 100% 7α,25-dihydroxycholesterol control; activation, % at 5 µM; 2,400 tested, under 10 active; AID 652000;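 active = activation of at least 50%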
bGal counter – beta-galactosidase inhibition counter-screen; shares compounds with EBI2 antag; inhibition, % at 5 µM; purified beta-galactosidase, luminescent Galacton Star, 15 min; AID 652176; 2,400 compounds, 1% hits;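 active = replicate-average signal at least 3 plate SD below neutral wells, shown as high inhibition, flagging enzyme-inhibiting false positives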;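 note: 0% = DMSO wells with enzyme and 100% = wells lacking enzyme; higher means stronger loss of beta-gal luminescence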
The depositor's hits bear a star; x = no result given.

SMILES	HTR2A ag	CXCR6 inh	CCR6 antagonist	EBI2 antag	APJ antagonist	APJ agonist	EBI2 conf	EBI2 ag	bGal counter
COc1ccccc1N1CCN(C(=O)c2cc(-c3ccc(C)cc3)on2)CC1	2	0	3	64*	7	-6	44	0	1
CCOC(=O)N1CCN(C(=S)NC(=O)/C=C/c2ccc(C)cc2)CC1	6	-1	12	83*	10	-7	48	0	7
CCCc1cc(C(=O)N2CCN(c3ccccc3C)CC2)cs1	-4	25	11	63*	-8	-7	44	0	4
O=C1C=C(O)c2cccc(O)c2C1=O	-2	4	4	-18	-110	-3	x	x	x
Cc1ccc(C(=O)N2CCC(C(=O)c3ccc(F)cc3)CC2)cc1	2	0	2	52*	x	x	50*	1	1
CC(CCc1ccccc1)NC(=O)C1CCCN(C(=O)c2cc3sccc3n2C)C1 (centres undefined)	-6	-4	11	60*	-10	-4	29	0	-11
COc1ccc2[nH]c(C)c(CCN(Cc3cccs3)C(=S)Nc3ccccc3)c2c1	8	3	22	8	-37	-3	x	x	x
Cc1cccc(N(C)c2ncnc3onc(-c4ccc(F)cc4)c23)c1C	-7	-6	9	63*	-49	2	27	-2	-7
CN(C)S(=O)(=O)c1ccc(C(=O)Nc2ccc(Cl)cc2)cc1	3	1	-3	53*	-65	0	50*	3	-3
Cc1nc(C)c(-c2csc(Nc3ccc(C(=O)O)c(O)c3)n2)s1	0	-5	8	4	8	1	x	x	x
COc1ccc(C=NNc2ccc([N+](=O)[O-])cc2S(=O)(=O)Nc2ccccc2C(=O)O)cc1OC	5	21	33	9	27	-9	x	x	x
COc1ccc(/C=N/NC(=O)c2cccc([N+](=O)[O-])c2)cc1OC(=O)c1ccccc1	-9	4	14	6	-8	-5	x	x	x
CCC(C)Sc1ccc(-c2nc3ccc(C)cn3c2NCc2ccccc2)cc1 (centres undefined)	-7	6	12	47*	19	2	24	1	6
O=C(/C=C/c1ccc([N+](=O)[O-])cc1)N1CCN(Cc2ccccc2)CC1	3	-10	-24	90*	-17	5	64*	1	-10
COc1ccc(C2c3ccc(O)cc3Oc3ncn4nc(-c5ccccn5)nc4c32)cc1OC (centres undefined)	1	1	9	38	-16	-7	x	x	x
CCOC(=O)c1c(C)nc2c(C#N)cnn2c1C	5	-5	0	-8	20	4	x	x	x
CC(C)(C)c1cc(CCC(=O)NNC(=O)c2ccco2)cc(C(C)(C)C)c1O	-1	-6	1	7	-3	3	x	x	x
Cc1cc(C)c(C#N)c(SCc2[nH]nc3c2C(c2ccc(F)cc2)C(C#N)=C(N)O3)n1 (centres undefined)	-9	-3	2	84*	14	0	57*	1	8
O=C(c1ccc(-c2ccccc2)cc1)N1CCN(c2ccc3c(c2)C2CC3CCN2C(=O)OCc2ccccc2)CC1 (centres undefined)	-1	8	x	54*	x	x	40	1	7
CC(C)n1c(CCC(=O)O)ccc1-c1ccccc1	0	-2	5	2	-7	0	x	x	x
C/C(=N\NC(=O)COc1ccccc1-c1ccccc1)c1cccnc1	3	-1	6	2	-8	4	x	x	x
COc1ccc(OCC(=O)N/N=C/c2cccc3cccnc23)cc1	1	3	8	2	-18	2	x	x	x
COc1ccc2nc(NC(=O)c3cc(C)oc3C)sc2c1	1	-3	11	6	1	-2	x	x	x
CC(=O)c1ccc(N2CCN(CC(O)COC(c3ccccc3)c3ccccc3C)CC2)cc1 (centres undefined)	-4	-9	18	13	10	-2	x	x	x
CCOC(=O)c1cccc(N2C(N)=NC(N)=NC2(C)C)c1	2	4	-3	4	-14	2	x	x	x
SMILES	HTR2A ag	CXCR6 inh	CCR6 antagonist	EBI2 antag	APJ antagonist	APJ agonist	EBI2 conf	EBI2 ag	bGal counter
CCN(CC)C(=O)c1ccc(-c2ccccc2)cc1	-2	-3	5	12	-8	-3	x	x	x
O=C(OCC(=O)c1ccc[nH]1)c1ccc(Cl)c(Cl)c1	-4	-1	-1	4	-4	2	x	x	x
COc1ccc(Cn2c(=O)c3cccnc3n(Cc3ccc([N+](=O)[O-])cc3)c2=O)cc1	-5	13	24	47*	-10	-2	10	1	-1
O=[N+]([O-])c1ccc(NN=Cc2cc(Br)ccc2O)nc1	-13	32	67*	59*	x	x	34	-1	13
CCN1CCN(C(=O)/C=C/c2ccc(OC)cc2)CC1	-4	-1	5	88*	3	2	74*	2	7
COc1cc(OC)cc(C(=O)Nc2ccc3c(c2)OCCO3)c1	-1	4	13	5	8	-4	x	x	x
CCN(C(=O)CSc1nc2ccccc2o1)C1CCS(=O)(=O)C1 (centres undefined)	3	-5	3	-7	17	0	x	x	x
CCOc1ccc(OCC(=O)N2CCN(S(=O)(=O)c3ccccc3)CC2)cc1	-2	1	x	59*	x	x	28	0	-14
CCN(CC)S(=O)(=O)c1ccc(C(=O)NCc2ccc(C)cc2)cc1	-6	-13	19	63*	13	5	55*	1	3
Cc1ccccc1C(=O)NC1CCN(Cc2nnnn2CCc2ccccc2)CC1	-1	-6	7	10	-13	-3	x	x	x
Cc1ccc(Oc2nc3ccccn3c(=O)c2/C=C(\C#N)C(=O)Nc2c(C)n(C)n(-c3ccccc3)c2=O)c(C)c1	-4	3	7	63*	-5	0	58*	2	3
Cc1ccc2oc(C(=O)N3CCC(O)(c4ccccc4)CC3)c(C)c2c1	-2	4	11	84*	-16	1	78*	1	3
CC(=O)c1ccc(N2CCN(C(=O)COc3ccc4ccccc4c3)CC2)cc1	9	5	x	8	x	x	x	x	x
